Measurements published in ChEMBL document CHEMBL3872208, “Synthesis and pharmacological characterization of novel N-(trans-4-(2-(4-(benzo[d]isothiazol-3-yl)piperazin-1-yl)ethyl)cyclohexyl)amides as potential multireceptor atypical antipsychotics” (Eur J Med Chem, 2016).
The source made the active and inactive calls. The calls are words filed in the database; no cut-off is given here.

Experiments:
[1] = Oral bioavailability in Sprague-Dawley rat brain at 2 mg/kg administered as single dose by LC-MS/MS analysis; assay type: ADME, organism-based
Outline: (§1)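 Male SD rats, single dose: 0.5 mg/kg i.v. or 2.0 mg/kg p.o. Vehicle is 5% DMSO, 10% Solutol HS 15 and 85% PBS. Heparinized blood is sampled at 5, 15 and 30 min and at 1, 2, 4, 8 and 24 h after dosing. Plasma is reported in ng/mL and brain in ng/g. F is derived from the p.o. and i.v. arms.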

[2] = target: T1, 5-hydroxytryptamine receptor 1A (Homo sapiens, UniProt P08908); assay: Antagonistic activity at 5-HT1A receptor (unknown origin) expressed in CHOK1 cells co-expressing G-alpha 15 assessed as inhibition of serotonin-induced calcium flux by Fluo-4 based FLIPR assay; assay type: functional, cell-based, CHO-K1
T1 sequence (P08908 whole entry): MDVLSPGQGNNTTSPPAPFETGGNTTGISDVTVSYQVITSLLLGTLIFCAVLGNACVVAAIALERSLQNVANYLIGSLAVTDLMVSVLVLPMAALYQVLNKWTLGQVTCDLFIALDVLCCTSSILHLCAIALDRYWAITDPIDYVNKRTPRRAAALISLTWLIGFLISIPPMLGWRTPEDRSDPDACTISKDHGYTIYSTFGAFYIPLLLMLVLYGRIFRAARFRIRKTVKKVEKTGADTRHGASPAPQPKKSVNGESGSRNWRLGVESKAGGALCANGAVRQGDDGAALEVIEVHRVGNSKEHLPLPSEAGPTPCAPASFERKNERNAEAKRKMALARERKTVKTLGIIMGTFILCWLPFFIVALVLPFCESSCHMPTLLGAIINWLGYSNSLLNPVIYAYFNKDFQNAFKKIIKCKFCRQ

[3] = system: Rattus norvegicus; assay: Antipsychotic activity in Sprague-Dawley rat assessed as inhibition of conditioned avoidance behavior at 1.0 to 2.0 mg/kg, ip administered as single dose measured after 1 hr; assay type: functional, organism-based
Outline: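 Male SD rats (150–180 g, 6 per group) trained in automated shuttle-boxes; only rats exceeding 80% avoidance were used. Single i.p. dose of 1.0 or 2.0 mg/kg given 1 h before a 20-trial session. Read-out is percentage of avoidance (mean ± SEM, n = 6), compared with the vehicle group.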

[4] = target: T2, D(3) dopamine receptor (Homo sapiens, UniProt P35462); assay: Displacement of [3H]methyl-spiperone from recombinant human D3 receptor expressed in CHO cell membranes after 60 mins by scintillation counting method
T2 sequence (P35462 whole entry): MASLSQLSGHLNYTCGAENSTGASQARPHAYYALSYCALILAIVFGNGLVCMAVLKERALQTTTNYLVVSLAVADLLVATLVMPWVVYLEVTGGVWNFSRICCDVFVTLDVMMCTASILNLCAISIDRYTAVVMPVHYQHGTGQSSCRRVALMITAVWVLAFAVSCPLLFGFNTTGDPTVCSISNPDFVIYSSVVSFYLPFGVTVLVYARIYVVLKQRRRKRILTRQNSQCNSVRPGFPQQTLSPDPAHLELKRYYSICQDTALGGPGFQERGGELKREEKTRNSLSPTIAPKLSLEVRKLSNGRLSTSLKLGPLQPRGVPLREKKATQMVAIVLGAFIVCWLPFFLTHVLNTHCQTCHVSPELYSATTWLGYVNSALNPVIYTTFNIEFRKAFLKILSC

[5] = target: D(2) dopamine receptor (Homo sapiens, UniProt P14416); assay: Displacement of [3H]spiperone from recombinant human D2L receptor expressed in CHO cell membranes after 60 mins by scintillation counting method
Chain of D(2) dopamine receptor (P14416 whole entry): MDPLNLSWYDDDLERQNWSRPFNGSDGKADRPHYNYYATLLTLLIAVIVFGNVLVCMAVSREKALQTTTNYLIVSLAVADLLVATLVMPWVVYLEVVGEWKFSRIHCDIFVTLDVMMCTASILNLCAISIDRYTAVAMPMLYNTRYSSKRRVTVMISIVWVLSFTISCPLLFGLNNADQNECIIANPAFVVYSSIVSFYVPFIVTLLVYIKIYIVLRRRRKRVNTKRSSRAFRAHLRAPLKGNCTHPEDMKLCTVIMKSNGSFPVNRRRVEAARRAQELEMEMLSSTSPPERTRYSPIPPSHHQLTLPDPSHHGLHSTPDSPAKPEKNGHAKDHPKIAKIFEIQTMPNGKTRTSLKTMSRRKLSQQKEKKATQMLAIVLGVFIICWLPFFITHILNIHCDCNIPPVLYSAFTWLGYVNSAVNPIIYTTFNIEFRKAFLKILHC

[6] = AUC (0 to t) in Sprague-Dawley rat brain at 2 mg/kg, po administered as single dose by LC-MS/MS analysis; assay type: ADME, organism-based; outline: as §1
[7] = target: T3, 5-hydroxytryptamine receptor 1A (Homo sapiens) (UniProt P08908); settings: CHO-K1, 10 uM
T3 sequence (whole entry): T1 sequence (P08908 whole entry)

[8] = system: Rattus norvegicus; assay: Toxicity in Sprague-Dawley rat assessed as cataleptogenic effect by measuring time spent in cataleptic position at 1 to 10 mg/kg, po measured after 0.5 to 2 hrs; assay type: organism-based; settings: in vivo
Outline: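 Male SD rats (180–250 g, n = 7) dosed orally at 1.0, 3.0 or 10.0 mg/kg. Forepaws placed on a bar 0.9 cm in diameter, 11 cm high, at 30, 60 and 120 min after dosing. Time held is expressed as a percentage of the 60 s maximum (mean ± SEM).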

[9] = target: T2, D(3) dopamine receptor; assay: Agonist activity at D3 receptor (unknown origin) expressed in cell membranes after 40 mins by [35S]GTPgammaS binding assay; assay type: functional
[10] = Half life in Sprague-Dawley rat brain at 0.5 mg/kg, iv administered as single dose by LC-MS/MS analysis; assay type: ADME, organism-based; outline: as §1
[11] = Tmax in Sprague-Dawley rat brain at 2 mg/kg, po administered as single dose by LC-MS/MS analysis; assay type: ADME, organism-based; outline: as §1
[12] = Cmax in Sprague-Dawley rat plasma at 0.5 mg/kg, iv administered as single dose by LC-MS/MS analysis; assay type: ADME, organism-based; design: dose 0.5 mg/kg, route intravenous; outline: as §1
[13] = Oral bioavailability in Sprague-Dawley rat plasma at 2 mg/kg administered as single dose by LC-MS/MS analysis; assay type: ADME, organism-based; outline: as §1
[14] = target: T2, D(3) dopamine receptor; settings: 10 uM
[15] = system: Rattus norvegicus; assay: Cognitive enhancement effect in Sprague-Dawley rat assessed as reversal of PCP-impaired performance by measuring increase in time spent exploring novel object in comparison to familiar object at 0.1 to 0.2 mg/kg, po administered 60 mins prior to test by novel object recognition assay
[16] = Half life in Sprague-Dawley rat brain at 2 mg/kg, po administered as single dose by LC-MS/MS analysis; assay type: ADME, organism-based; outline: as §1
[17] = Half life in Sprague-Dawley rat plasma at 0.5 mg/kg, iv administered as single dose by LC-MS/MS analysis; assay type: ADME, organism-based; outline: as §1
[18] = system: CHO; assay: Selectivity ratio of Ki for displacement of [3H]spiperone from recombinant human D2L receptor expressed in CHO cell membranes to Ki for displacement of [3H]methyl-spiperone from recombinant human D3 receptor expressed in CHO cell membranes
Outline: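 D2L binding: CHO membranes (16 µg protein) with 0.3 nM [3H]methyl-spiperone in 50 mM Tris-HCl pH 7.4, 120 mM NaCl, 10 mM MgCl2, 1 mM EDTA, with butaclamol for nonspecific binding. D3 binding: membranes (8 µg) with 0.3 nM [3H]methyl-spiperone in the same Tris buffer with 5 mM KCl, 5 mM MgCl2, 5 mM EDTA, with (+)butaclamol for nonspecific binding. Both run 60 min at 22 °C, then GF/B filtration. Ki by Cheng–Prusoff; ratio is D2 Ki/D3 Ki.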

[19] = Ratio of AUC (0 to t) in Sprague-Dawley rat brain to plasma at 2 mg/kg, po; assay type: ADME, organism-based; settings: brain and plasma, read-out: Ratio AUC
Outline: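 Male Sprague-Dawley rats given the test compound once orally at 2.0 mg/kg. Vehicle was 5% DMSO, 10% Solutol HS 15 and 85% PBS. Heparinized blood sampled at 5, 15, 30 min and 1, 2, 4, 8, 24 h after dosing; brain concentrations also measured (ng/g). Ratio is brain AUC0-t over plasma AUC0-t.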

O=C(N[C@H]1CC[C@H](CCN2CCN(c3nsc4ccccc34)CC2)CC1)c1ccco1
bioavailability [1]: 20.7% | IC50 [2]: 46.1 nM | inhibition [3]: Active | Ki [4]: 0.13 nM | Ki [5]: 2.9 nM | AUC(0-t) [6]: 884 ng·h/mL | inhibition [7]: 115% | Activity [8]: Non-Toxic | EC50 [9]: > 10000 nM | half-life [10]: 15.8 h | Tmax [11]: 2 h | Cmax [12]: 135 ng/mL | bioavailability [13]: 13% | inhibition [14]: 98.6% | Activity [15]: Active | half-life [16]: 16.3 h | half-life [17]: 0.8 h | Ratio Ki [18]: 22.3 | Kp [19]: 16.1
